# From ChEMBL document CHEMBL4052832, “Selective Inhibitors of Human Neuraminidase 3” (J Med Chem, 2018)
# Active and inactive are the calls of the source. No cut-off for these calls is given here.
# Assays:
# Sialidase-4 [1] = molecular target: T1, Sialidase-4 (Homo sapiens, UniProt Q8WWR8); assay: Inhibition of human N-terminal MBP-fused NEU4 expressed in Escherichia coli using 4MU-NANA as substrate preincubated for 15 mins followed by substrate addition measured after 30 mins by fluorescence based assay
# T1 sequence (Q8WWR8 whole entry): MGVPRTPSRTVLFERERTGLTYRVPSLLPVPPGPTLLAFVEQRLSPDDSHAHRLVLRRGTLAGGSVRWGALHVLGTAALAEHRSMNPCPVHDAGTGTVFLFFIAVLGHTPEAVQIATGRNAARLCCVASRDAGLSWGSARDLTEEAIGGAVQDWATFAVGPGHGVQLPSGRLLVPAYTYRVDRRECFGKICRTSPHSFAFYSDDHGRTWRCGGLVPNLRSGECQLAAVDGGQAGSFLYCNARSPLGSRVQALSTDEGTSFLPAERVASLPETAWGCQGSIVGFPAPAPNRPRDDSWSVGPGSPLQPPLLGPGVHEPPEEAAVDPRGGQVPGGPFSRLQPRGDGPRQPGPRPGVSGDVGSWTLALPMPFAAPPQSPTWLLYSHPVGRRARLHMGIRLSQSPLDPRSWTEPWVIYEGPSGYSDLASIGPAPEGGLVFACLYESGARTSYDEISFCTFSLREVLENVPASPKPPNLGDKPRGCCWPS
# Sialidase-3 [2] = molecular target: T2, Sialidase-3 (Homo sapiens, UniProt Q9UQ49); assay: Inhibition of human N-terminal MBP-fused NEU3 expressed in Escherichia coli using 4MU-NANA as substrate preincubated for 15 mins followed by substrate addition measured after 30 mins by fluorescence based assay
# T2 sequence (Q9UQ49 whole entry): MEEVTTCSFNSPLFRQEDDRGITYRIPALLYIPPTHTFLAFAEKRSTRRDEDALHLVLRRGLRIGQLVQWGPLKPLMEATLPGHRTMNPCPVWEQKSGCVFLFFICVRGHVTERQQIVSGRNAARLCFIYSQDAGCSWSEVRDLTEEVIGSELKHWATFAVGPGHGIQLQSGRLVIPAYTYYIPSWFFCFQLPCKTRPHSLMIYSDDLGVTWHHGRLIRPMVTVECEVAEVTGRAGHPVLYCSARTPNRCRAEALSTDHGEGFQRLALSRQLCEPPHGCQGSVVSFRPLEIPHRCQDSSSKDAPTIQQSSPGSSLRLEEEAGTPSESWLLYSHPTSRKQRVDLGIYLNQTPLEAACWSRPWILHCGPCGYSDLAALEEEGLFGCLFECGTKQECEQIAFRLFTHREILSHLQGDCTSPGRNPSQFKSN
# Sialidase-1 [3] = molecular target: T3, Sialidase-1 (Homo sapiens, UniProt Q99519); assay: Inhibition of human CathA-IRES-6His-tagged NEU1 expressed in HEK293T cells using 4MU-NANA as substrate preincubated for 15 mins followed by substrate addition measured after 30 mins by fluorescence based assay; type: cell-based, HEK-293T
# [4] = Kinetic solubility of compound in Prisma HT 6.5 buffer at pH 7.4 at 10 mM incubated in supersonic bath for 30 mins measured after 24 hrs by LC-MS analysis; type: physicochemical; conditions: pH 6.5, in the assay text read “at pH 6.5” for “at pH 7.4”, read-out: Kinetic_solubility
# Summary of the method: (§1)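 Kinetic solubility. 10 mM DMSO stock diluted 1:100 into 0.1 M Tris-HCl pH 7.4, Prisma HT buffer, or 0.9% NaCl in water (final 1% DMSO). Sonicated 30 min at 25 °C, equilibrated 24 h at 25 °C, filtered (0.2 μm), diluted in MeOH and analysed by LC-MS. Single measurements.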
# [5] = Kinetic solubility of compound in 0.9% NaCl at 10 mM incubated in supersonic bath for 30 mins measured after 24 hrs by LC-MS analysis; type: physicochemical; conditions: read-out: Kinetic_solubility; summary of the method: as §1
# [6] = Kinetic solubility of compound in Tris-HCl buffer at pH 7.4 at 10 mM incubated in supersonic bath for 30 mins measured after 24 hrs by LC-MS analysis; type: physicochemical; summary of the method: as §1
# [7] = Octanol-water partition coefficient, log D of compound at pH 7.4 at 10 uM after 2 hrs by LC-MS based shake flask analysis; type: physicochemical
# Summary of the method: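 Shake-flask log D at pH 7.4. Octanol and 0.1 M Tris-HCl pH 7.4, mutually saturated. Compound at 10 μM in buffer with 0.1% DMSO, at two octanol:buffer ratios, each in triplicate.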
# Sialidase-1 [8] = molecular target: T3, Sialidase-1; assay: Inhibition of human CathA-IRES-6His-tagged NEU1 expressed in HEK293T cells using 4MU-NANA as substrate preincubated for 15 mins followed by substrate addition measured every minute for 30 mins by fluorescence based assay; type: cell-based; conditions: hek-293t
# Summary of the method: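 Ki determination. Enzyme preincubated with serially diluted inhibitor 15 min at 0 °C, then serial 4MU-NANA concentrations added.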
# Sialidase-3 [9] = molecular target: T2, Sialidase-3; assay: Inhibition of human N-terminal MBP-fused NEU3 expressed in Escherichia coli using GM3 as substrate preincubated for 15 mins followed by substrate addition measured after 30 mins by fluorescence based assay
# Summary of the method: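 GM3 hydrolysis in 0.1 M sodium acetate pH 4.5. Serially diluted inhibitors preincubated with enzyme 15 min at 0 °C, then GM3 added to 500 μM for 30 min at 37 °C. Quenched with fresh 0.2 M sodium borate pH 10.2, then malononitrile added to form a fluorescent adduct with freed sialic acid; ex 357/em 434 nm.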
# [10] = molecular target: Sialidase NEU1/NEU4 (Mus musculus) (UniProt O35657+Q8BZL1); assay: Inhibition of NEU1/NEU4 in NEU3 knockout C57BL6 mouse brain homogenate up to 150 uM using 4MU-NANA as substrate after 30 mins relative to control
# Summary of the method: (§2)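 Brains from 12-week-old WT, neu1−/−, neu3−/− or neu3−/−neu4−/− mice, snap-frozen and homogenized in water; protein by Bradford. Acidic neuraminidase assayed at pH 4.6 using homogenate equal to 300 μg protein, inhibitor 0–150 μM and 200 μM 4MU-NANA, 37 °C for 30 min. Stopped with 0.4 M glycine pH 10.5. Activity relative to no-inhibitor, mean ± SD of 6–12 experiments.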
# [11] = molecular target: Sialidase NEU3/NEU4 (Mus musculus) (UniProt Q9JMH7+Q8BZL1); assay: Inhibition of NEU3/NEU4 in NEU1 knockout C57BL6 mouse brain homogenate using 4MU-NANA as substrate after 30 mins; summary of the method: as §2
# [12] = molecular target: Sialidase-1 (Mus musculus) (UniProt O35657); assay: Inhibition of NEU1 in NEU3/NEU4 double knockout C57BL6 mouse brain homogenate up to 150 uM using 4MU-NANA as substrate after 30 mins; summary of the method: as §2
# [13] = Inhibition in C57BL6 mouse brain homogenate at 10 uM using 4MU-NANA as substrate after 30 mins relative to control
# Sialidase-4 [14] = molecular target: T1, Sialidase-4; assay: Inhibition of human N-terminal MBP-fused NEU4 expressed in Escherichia coli using GM3 as substrate preincubated for 15 mins followed by substrate addition measured after 30 mins by fluorescence based assay
# Sialidase-4 [15] = molecular target: T1, Sialidase-4; assay: Inhibition of human N-terminal MBP-fused NEU4 expressed in Escherichia coli using 4MU-NANA as substrate preincubated for 15 mins followed by substrate addition measured every minute for 30 mins by fluorescence based assay
# [16] = molecular target: Sialidase-1 (Mus musculus) (UniProt O35657); assay: Inhibition of NEU1 in C57BL6 mouse brain homogenate using 4MU-NANA as substrate at 150 uM after 30 mins; summary of the method: as §2
# Sialidase-3 [17] = molecular target: T2, Sialidase-3; assay: Inhibition of human N-terminal MBP-fused NEU3 expressed in Escherichia coli using 4MU-NANA as substrate preincubated for 15 mins followed by substrate addition measured every minute for 30 mins by fluorescence based assay
# [18] = molecular target: Sialidase-1 (Mus musculus) (UniProt O35657); assay: Inhibition of NEU1 in C57BL6 mouse brain homogenate assessed as residual activity at 50 uM using 4MU-NANA as substrate after 30 mins relative to control; summary of the method: as §2
# Chain of Sialidase NEU3/NEU4 (Mus musculus) (Q8BZL1 whole entry, looked up): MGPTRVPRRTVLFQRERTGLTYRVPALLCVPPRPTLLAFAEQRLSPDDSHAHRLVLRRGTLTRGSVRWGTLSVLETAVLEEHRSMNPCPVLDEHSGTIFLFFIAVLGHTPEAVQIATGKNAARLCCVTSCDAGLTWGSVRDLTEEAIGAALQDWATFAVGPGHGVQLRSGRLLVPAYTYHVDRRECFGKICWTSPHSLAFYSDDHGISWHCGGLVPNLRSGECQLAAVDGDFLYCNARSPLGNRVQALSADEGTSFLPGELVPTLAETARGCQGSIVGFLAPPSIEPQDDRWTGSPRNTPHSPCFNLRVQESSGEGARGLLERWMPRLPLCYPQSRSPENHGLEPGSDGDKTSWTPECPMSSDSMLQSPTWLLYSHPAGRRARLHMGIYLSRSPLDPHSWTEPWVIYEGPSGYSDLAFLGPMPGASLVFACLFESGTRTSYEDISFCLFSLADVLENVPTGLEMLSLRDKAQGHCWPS
# Chain of Sialidase NEU3/NEU4 (Mus musculus) (Q9JMH7 whole entry, looked up): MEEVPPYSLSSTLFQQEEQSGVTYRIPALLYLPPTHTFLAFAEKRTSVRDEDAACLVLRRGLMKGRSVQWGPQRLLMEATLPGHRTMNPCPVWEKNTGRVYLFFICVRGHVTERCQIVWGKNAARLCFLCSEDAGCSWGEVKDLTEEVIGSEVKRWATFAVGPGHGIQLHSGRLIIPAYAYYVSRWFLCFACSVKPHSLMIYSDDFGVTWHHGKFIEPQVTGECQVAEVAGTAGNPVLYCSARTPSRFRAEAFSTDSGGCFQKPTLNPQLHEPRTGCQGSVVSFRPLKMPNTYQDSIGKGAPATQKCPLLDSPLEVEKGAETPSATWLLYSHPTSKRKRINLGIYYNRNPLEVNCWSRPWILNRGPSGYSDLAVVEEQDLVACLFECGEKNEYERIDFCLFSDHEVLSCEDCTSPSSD
Compound,IC50 (Sialidase-4 [1]) [µM],IC50 (Sialidase-3 [2]) [µM],IC50 (Sialidase-1 [3]) [µM],"logD at 2 h, 10 µM [7]",Ki (Sialidase-1 [8]),further results
CC(=O)N[C@H]1[C@H]([C@H](O)[C@H](O)Cn2cc(-c3ccc(C(=O)O)cc3)nn2)OC(C(=O)O)=C[C@@H]1N,> 500,> 500,> 500,–,–,–
CCCOC(=O)C1=C[C@H](O)[C@@H](NC(C)=O)[C@H]([C@H](O)[C@H](O)Cn2cc(-c3ccc(-c4ccccc4)cc3)nn2)O1,–,–,–,–,–,"solubility kinetic at 24 h, 10000 µM [4]: 1.7 µg/mL; solubility kinetic at 24 h, 10000 µM [5]: 2.4 µg/mL; solubility kinetic at 24 h, 10000 µM ([6]; Tris-HCl buffer, pH 7.4, read-out: Kinetic_solubility): 2.8 µg/mL"
COC(=O)C1=C[C@H](O)[C@@H](NC(C)=O)[C@H]([C@H](O)[C@H](O)Cn2cc(-c3ccc(-c4ccccc4)cc3)nn2)O1,–,–,–,2.3,–,"solubility kinetic at 24 h, 10000 µM [4]: > 1 µg/mL; solubility kinetic at 24 h, 10000 µM [5]: > 1 µg/mL; Kinetic_solubility ([6]; buffer, pH 7.4, 10000 µM): 1.5 µg/mL"
CCCCC(=O)NC[C@@H](O)[C@@H](O)[C@@H]1OC(C(=O)O)=C[C@H](O)[C@H]1NC(C)=O,220,–,–,-1,–,–
CC(=O)N[C@H]1[C@H]([C@H](O)[C@H](O)CO)OC(C(=O)O)=C[C@@H]1O [NEU5AC2EN],–,–,–,< -1.5,Not Active,–
CC(=O)N[C@H]1[C@H]([C@H](O)[C@H](O)CO)OC(C(=O)O)=C[C@@H]1NC(=N)N [ZANAMIVIR],–,–,> 500,–,Not Active,–
CC(=O)N[C@H]1[C@H]([C@H](O)[C@H](O)Cn2cc(-c3ccc(C(=O)O)cc3)nn2)OC(C(=O)O)=C[C@@H]1NC(=N)N,24,0.61,> 500,–,–,–
CC(=O)N[C@H]1[C@H]([C@H](O)[C@H](O)Cn2cc(-c3ccc(-c4ccccc4)cc3)nn2)OC(C(=O)O)=C[C@@H]1O,0.52,0.7,> 500,–,Not Active,IC50 (Sialidase-3 [9]): 12 µM; inhibition [10]: 20%; inhibition [11]: Active; inhibition [12]: inactive; inhibition [13]: < 70%; IC50 (Sialidase-4 [14]): 3.7 µM; Ki (Sialidase-4 [15]): 0.26 µM; inhibition [16]: inactive; Ki (Sialidase-3 [17]): 0.28 µM; Activity [18]: 60%
